Assay results: ChEMBL document CHEMBL4393692, “Thiazolidinone/thiazole based hybrids - New class of antitrypanosomal agents” (Eur J Med Chem, 2019)
Calls of active or inactive are those of the source. No cut-off for these calls is given here.

How the values were obtained:
[1] = Cytotoxicity against human AB943 cells assessed as reduction in cell viability after 5 days resazurin dye based fluorescence assay; conditions: 120 h
How it was run: (§1)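 Human primary fibroblasts grown in RPMI with 25 mM HEPES pH 7.3 and 10% FCS, 37°C, 5% CO2. After trypsinisation, seeded at 5000 cells/well and incubated 24 h. Then washed and exposed to two-fold drug dilutions, final DMSO below 1%, for 5 days. Resazurin added, fluorescence read (ex 530/em 590 nm) after 4 h. Growth inhibition vs DMSO control. SI = IC50 fibroblast / IC50 T. b. gambiense.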

[2] = tested on: Trypanosoma brucei gambiense; assay: Antitrypanosomal activity against bloodstream form of Trypanosoma brucei gambiense Feo reduction in parasite growth after 72 hrs by resazurin dye based fluorescence assay; format: functional, organism-based
How it was run: (§2)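 Bloodstream parasites cultured in HMI9 with 10% FCS at 37°C under 5% CO2. Log-phase cells harvested at 3000xg, plated at 10^5 cells/ml with dilutions from 10 down to 0.625 µg/ml (DMSO stocks) for 72 h. Resazurin added at 45 µM final, fluorescence read after a further 4 h. Inhibition vs DMSO control. IC50 from dose-response curve, mean ± SD of three independent experiments.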

[3] = Selectivity index, ratio of IC50 for human AB943 cells to IC50 of bloodstream form of Trypanosoma brucei gambiense Feo; format: toxicity; conditions: read-out: Ratio IC50; how it was run: as §1
[4] = tested on: Trypanosoma brucei brucei; assay: Antitrypanosomal activity against bloodstream form of Trypanosoma brucei brucei 90-13 reduction in parasite growth after 72 hrs by resazurin dye based fluorescence assay; format: functional, organism-based; conditions: 90-13, 72 h; how it was run: as §2
[5] = tested on: Trypanosoma brucei brucei; assay: Antitrypanosomal activity against bloodstream form of Trypanosoma brucei brucei 90-13 assessed as reduction in parasite growth at 10 ug/ml after 72 hrs by resazurin dye based fluorescence assay relative to control; format: functional; conditions: 90-13, 72 h
How it was run: (§3)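 Bloodstream forms grown in HMI9 + 10% FCS, 37°C, 5% CO2. Log-phase cells harvested at 3000xg and seeded at 10^5 cells/ml, exposed to test substance from DMSO stock at a single screening level of 10 or 1 µg/mL for 72 h. Resazurin added (final 45 µM), 4 h more, then fluorescence read. Growth inhibition expressed against DMSO control.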

[6] = tested on: Trypanosoma brucei brucei; assay: Antitrypanosomal activity against bloodstream form of Trypanosoma brucei brucei 90-13 reduction in parasite growth at 1 ug/ml after 72 hrs by resazurin dye based fluorescence assay relative to control; format: functional; conditions: for inhibition at 1 µg/mL: 90-13, 72 h; how it was run: as §3

CCc1nn2c(/C=N/N=c3\scc(-c4ccc(Br)cc4)n3-c3ccc(O)cc3)c(-c3ccc(Br)cc3)nc2s1
IC50 [1]: > 70 µM
IC50 [2]: 0.476 µM
selectivity ratio [3]: > 150

CCc1nn2c(/C=N/N=c3\scc(-c4ccc([N+](=O)[O-])cc4)n3-c3ccc(O)cc3)c(-c3ccc(Br)cc3)nc2s1
IC50 [1]: > 70 µM
IC50 [2]: 0.51 µM
selectivity ratio [3]: > 150

O=C1N/C(=N/N=C/c2c(-c3ccccc3)[nH]c3ccccc23)SC1CCO (stereo unspecified)
IC50 [4]: 0.17 µM

O=C(CC1S/C(=N\N=C2CCCCC2)NC1=O)c1ccc(F)cc1 (stereo unspecified)
inhibition at 10 µg/mL [5]: 98.5%
inhibition at 1 µg/mL [6]: 8.16%

C=CCN1C(=O)C(CC(=O)c2ccc(F)cc2)S/C1=N\N=C\c1ccc(N(C)C)cc1 (stereo unspecified)
inhibition at 10 µg/mL [5]: 14.7%
inhibition at 1 µg/mL [6]: 11.1%

C=CCSc1nn2c(/C=N/N=c3\sc(C(=O)OCC)c(C)n3-c3ccc(O)cc3)c(-c3ccccc3)nc2s1
IC50 [1]: > 80 µM
IC50 [2]: 0.631 µM
selectivity ratio [3]: > 130

O=C(CC1S/C(=N\N=C\c2c(-c3ccccc3)[nH]c3ccccc23)NC1=O)c1ccc(F)cc1 (stereo unspecified)
IC50 [4]: 10.6 µM

Cc1ccc(NC(=O)CC2S/C(=N\N=C3\CC4CCC3(C)C4(C)C)NC2=O)cc1 (stereo unspecified)
inhibition at 10 µg/mL [5]: 30%
inhibition at 1 µg/mL [6]: 4.18%

C=CCSc1nn2c(/C=N/N=c3/[nH]c(C)c(C(=O)OCC)s3)c(-c3ccccc3)nc2s1
IC50 [1]: 4.33 µM
IC50 [2]: 0.652 µM
selectivity ratio [3]: 7

CCOC(=O)c1ccc(NC(=O)CC2S/C(=N\N=C\c3c(-c4ccccc4)[nH]c4ccccc34)NC2=O)cc1 (stereo unspecified)
IC50 [4]: 6.86 µM

O=C(O)CC1S\C(=N/N=C/C(Cl)=C/c2ccc([N+](=O)[O-])cc2)N(c2ccc(O)cc2)C1=O (stereo unspecified)
inhibition at 10 µg/mL [5]: 25%
inhibition at 1 µg/mL [6]: -1.57%

CCc1nn2c(/C=N/N=c3/[nH]c(-c4ccc(Br)cc4)cs3)c(-c3ccc([N+](=O)[O-])cc3)nc2s1
IC50 [1]: > 90 µM
IC50 [2]: 1.2 µM
selectivity ratio [3]: > 70

O=C(CC1S/C(=N\N=C2CCCCC2)NC1=O)Nc1ccc(F)cc1 (stereo unspecified)
inhibition at 10 µg/mL [5]: -4.66%
inhibition at 1 µg/mL [6]: -4.65%

CC12CCC(C/C1=N/N=C1/NC(=O)C(CC(=O)c3ccc(F)cc3)S1)C2(C)C (stereo unspecified)
inhibition at 10 µg/mL [5]: 42%
inhibition at 1 µg/mL [6]: 36.1%

C=CCSc1nn2c(/C=N/N=C3/NC(=O)C(CCOC(C)=O)S3)c(-c3ccccc3)nc2s1 (stereo unspecified)
IC50 [1]: 19.2 µM
IC50 [2]: 5.7 µM
selectivity ratio [3]: 3

CCOC(=O)c1s/c(=N\N=C\c2c(-c3ccccc3)nc3sc(CC)nn23)n(-c2ccc(O)cc2)c1C
IC50 [1]: 51.5 µM
IC50 [2]: 0.745 µM
selectivity ratio [3]: 69

O=C(CC1S\C(=N/N=C/C=C/c2ccccc2)N(c2ccc(O)cc2)C1=O)Nc1ccc(F)cc1 (stereo unspecified)
inhibition at 10 µg/mL [5]: -8.23%
inhibition at 1 µg/mL [6]: 1.18%

CCOC(=O)c1sc(N/N=C/c2c(-c3ccc(Cl)cc3)[nH]c3ccccc23)nc1C
IC50 [1]: 20.5 µM
IC50 [2]: 0.53 µM
selectivity ratio [3]: 39

CCOC(=O)c1s/c(=N\N=C\c2c(-c3ccc([N+](=O)[O-])cc3)[nH]c3ccccc23)n(-c2ccc(O)cc2)c1C
IC50 [1]: 82.9 µM
IC50 [2]: 0.66 µM
selectivity ratio [3]: 127

O=C(O)CCCCCNC(=O)CC1S/C(=N\N=C\c2c(-c3ccccc3)[nH]c3ccccc23)NC1=O (stereo unspecified)
IC50 [4]: 14 µM

O=[N+]([O-])c1ccc(-c2[nH]c3ccccc3c2/C=N/Nc2nc(-c3ccc(Br)cc3)cs2)cc1
IC50 [1]: > 96.5 µM
IC50 [2]: 2.3 µM
selectivity ratio [3]: > 40

COc1cc(/C=N/N=C2\SC(CC(=O)c3ccc(F)cc3)C(=O)N2c2ccc(O)cc2)ccc1OCC(=O)O (stereo unspecified)
inhibition at 10 µg/mL [5]: 14.5%
inhibition at 1 µg/mL [6]: 15.1%

CCc1nn2c(/C=N/N=C3\SC(CCOC(C)=O)C(=O)N3c3ccc(O)cc3)c(-c3ccc(Br)cc3)nc2s1 (stereo unspecified)
IC50 [1]: 11.2 µM
IC50 [2]: 1 µM
selectivity ratio [3]: 11

O=C(CC1S\C(=N/N=C/C=C/c2ccccc2)NC1=O)Nc1ccc([N+](=O)[O-])cc1 (stereo unspecified)
inhibition at 10 µg/mL [5]: 56.1%
inhibition [6]: inactive

CC(=O)OCCC1S/C(=N\N=C\c2c(-c3ccc(Cl)cc3)[nH]c3ccccc23)N(c2ccc(O)cc2)C1=O (stereo unspecified)
IC50 [1]: > 90 µM
IC50 [2]: 0.38 µM
selectivity ratio [3]: > 240

O=C1N/C(=N/N=C/c2c(-c3ccc(Cl)cc3)[nH]c3ccccc23)SC1CCO (stereo unspecified)
IC50 [1]: 8.96 µM
IC50 [2]: 1.49 µM
selectivity ratio [3]: 7

O=C(CC1S\C(=N/N=C/C=C/c2ccccc2)NC1=O)c1ccc(F)cc1 (stereo unspecified)
inhibition at 10 µg/mL [5]: 57.3%
inhibition at 1 µg/mL [6]: 38.7%

CCOC(=O)c1s/c(=N\N=C\c2c(-c3ccc([N+](=O)[O-])cc3)nc3sc(CC)nn23)n(-c2ccc(O)cc2)c1C
IC50 [1]: > 80 µM
IC50 [2]: 0.639 µM
selectivity ratio [3]: > 130

O=C(O)CCCNC(=O)CC1S/C(=N\N=C\c2ccco2)NC1=O (stereo unspecified)
inhibition at 10 µg/mL [5]: 10%
inhibition at 1 µg/mL [6]: 0.06%

C=CCN1C(=O)C(CC(=O)c2ccc(F)cc2)S/C1=N\N=C\c1ccccc1 (stereo unspecified)
inhibition at 10 µg/mL [5]: 14.7%
inhibition at 1 µg/mL [6]: 11.1%

O=C(CC1S\C(=N/N=C/C=C/c2ccccc2)N(Cc2ccco2)C1=O)Nc1cccc(C(F)(F)F)c1 (stereo unspecified)
inhibition at 10 µg/mL [5]: 98.9%
inhibition at 1 µg/mL [6]: 5.06%

CC12CCC(C/C1=N/N=C1/NC(=O)C(CC(=O)Nc3ccc(Cl)cc3)S1)C2(C)C (stereo unspecified)
inhibition at 10 µg/mL [5]: 97.8%
inhibition at 1 µg/mL [6]: 14.1%

O=C(CC1S/C(=N\N=C\c2ccco2)NC1=O)c1ccc2c(c1)CCCC2 (stereo unspecified)
inhibition at 10 µg/mL [5]: 10.9%
inhibition at 1 µg/mL [6]: 9.82%

CCC1S/C(=N\N=C\c2c(-c3ccc([N+](=O)[O-])cc3)[nH]c3ccccc23)N(c2ccc(O)cc2)C1=O (stereo unspecified)
IC50 [1]: 8.6 µM
IC50 [2]: 0.14 µM
selectivity ratio [3]: 60

CC12CCC(C/C1=N/N=C1/NC(=O)C(CC(=O)Nc3ccc(Br)cc3)S1)C2(C)C (stereo unspecified)
inhibition at 10 µg/mL [5]: 97%
inhibition [6]: inactive

C=CCSc1nn2c(/C=N/N=C3\SC(CC)C(=O)N3c3ccc(O)cc3)c(-c3ccccc3)nc2s1 (stereo unspecified)
IC50 [1]: > 90 µM
IC50 [2]: 3.6 µM
selectivity ratio [3]: > 26

O=C1CS/C(=N\N=C\c2c(-c3ccccc3)[nH]c3ccccc23)N1
IC50 [1]: 13.2 µM
IC50 [2]: 0.23 µM
selectivity ratio [3]: 57

O=C1CS/C(=N\N=C\c2c(-c3ccc(Cl)cc3)[nH]c3ccccc23)N1Cc1ccco1
IC50 [2]: 7.31 µM

CCc1nn2c(C=O)c(-c3ccccc3)nc2s1
IC50 [2]: > 40 µM

C=CCSc1nn2c(/C=N/N=C3/NC(=O)CS3)c(-c3ccccc3)nc2s1
IC50 [2]: 3.9 µM

O=C1C(CCO)S/C(=N\N=C\c2c(-c3ccc(Cl)cc3)[nH]c3ccccc23)N1Cc1ccco1 (stereo unspecified)
IC50 [1]: 6.23 µM
IC50 [2]: 1.4 µM
selectivity ratio [3]: 4

O=C(CC1S\C(=N/N=C/C=C/c2ccccc2)NC1=O)c1ccc2c(c1)CCCC2 (stereo unspecified)
inhibition at 10 µg/mL [5]: 53.2%
inhibition at 1 µg/mL [6]: 7.69%

O=C(CC1S/C(=N\N=C2CCCCC2)NC1=O)Nc1ccc([N+](=O)[O-])cc1 (stereo unspecified)
inhibition at 10 µg/mL [5]: 44.9%
inhibition [6]: inactive

O=C1CS/C(=N\N=C\c2c(-c3ccc(Cl)cc3)[nH]c3ccccc23)N1c1ccc(O)cc1
IC50 [1]: > 100 µM
IC50 [2]: 0.82 µM
selectivity ratio [3]: > 130

CCC1S/C(=N\N=C\c2c(-c3ccc(Cl)cc3)[nH]c3ccccc23)N(Cc2ccco2)C1=O (stereo unspecified)
IC50 [2]: 1.71 µM

CCc1nn2c(/C=N/N=c3/[nH]c(-c4ccc([N+](=O)[O-])cc4)cs3)c(-c3ccc(Br)cc3)nc2s1
IC50 [2]: 9.2 µM

C=CCSc1nn2c(/C=N/N=C3/NC(=O)C(C)S3)c(-c3ccccc3)nc2s1 (stereo unspecified)
IC50 [2]: 4.4 µM

O=C(O)CC1SC(N/N=C/C=C/c2ccccc2[N+](=O)[O-])=NC1=O (stereo unspecified)
inhibition at 10 µg/mL [5]: 24.9%
inhibition at 1 µg/mL [6]: 3.28%

CCc1nn2c(/C=N/N=C3/NC(=O)C(C)S3)c(-c3ccccc3)nc2s1 (stereo unspecified)
IC50 [2]: > 25 µM
